Source: PMC8182972 (Journal of medicinal chemistry, 2011)
Values after ≈ are worked out from the molar mass of the structure shown. Values joined by “and” are separate entries in the source; they are usually repeats but may differ in a detail not shown here. Identical values can stand only once. “Also recorded” adds a separate entry of the source.

Tests used:
[1] = system: PC12 cells expressing mutant G93A SOD1; format: cell-based; details: for EC50: PC12 cells expressing mutant G93A SOD1, MG132 100 nM, Calcein-AM viability
[2] = In vitro microsomal stability, human; format: in vitro ADME; details: 37 °C; for CLint scaled at 1 h, 5 µM: human, microsomes
[3] = In vitro microsomal stability, mouse; format: in vitro ADME; details: 5 μM, 37 °C; for CL’int: 1 h, with NADPH; for CL’int NADPH-free: absence of NADPH
[4] = Aqueous solubility; format: physicochemical; details: for Maximum Solubility: 1% DMSO in PBS
[5] = system: Caco-2 monolayer cells; assay: Caco-2 permeability; format: in vitro ADME; details: for Ratio (B→A / A→B): Caco-2 efflux ratio
[6] = system: primary cortical neurons; assay: Primary cortical neuron cell protection assay; format: cell-based, rat; details: MG132 100 nM; active = viability restored ≥ 5 SD from MG132 controls
[7] = Metabolite profiling of 1; format: in vitro ADME; details: rat liver microsomes, 5 μM, in the presence of NADPH, LC/MS/MS
Summary of the method: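 Test compound and its [15N2]-labelled analog (5 μM) were incubated in duplicate with or without rat liver microsomes, in the presence and absence of NADPH. Aliquots were taken at 0, 10, 20, 40 and 60 min. Protein was precipitated with acetonitrile containing internal standard, and supernatants were analysed by LC/MS/MS for new peaks absent from no-microsome, no-compound and no-NADPH controls.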

[8] = system: SHSY-5Y; assay: Screen in other cell types: SHSY-5Y; format: cell-based
[9] = system: HeLa; assay: Screen in other cell types: HeLa; format: cell-based
[10] = system: HEK293; assay: Screen in other cell types: HEK293; format: cell-based
[11] = Mouse in vivo steady-state level and blood-brain barrier penetration; set-up: species or system mice
Summary of the method: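 B6SJL mice received a 300 mg/kg bolus i.p. injection of test compound. Blood and brain were collected at 0, 1, 3, 6, 12 and 24 h, flash-frozen in liquid nitrogen and stored at -80 °C. Samples were quantified by mass spectrometry with ESI ionization in MRM mode.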

[12] = In vivo rat PK profiling; set-up: species or system Sprague-Dawley rats; details: SD rats
Summary of the method: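 Sprague-Dawley rats received a single 1 mg/kg bolus of test compound, i.v. or orally. Plasma profiling gave AUC last, AUC/dose, T1/2, clearance, Vss, Cmax, Tmax and oral bioavailability (%F). Work was done by a contract partner.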

[13] = target: CYP2C19 (Homo sapiens, UniProt P33261); assay: CYP inhibition in human liver microsomes; format: biochemical
Summary of the method: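 Reversible CYP inhibition was measured in human liver microsomes across CYP1A2, 2C9, 2C19, 2D6 and 3A4. Each isozyme used a single probe substrate, except CYP3A4, which used both testosterone and midazolam. IC50 values were derived from this. Work was done by a contract partner.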

[14] = system: 68 in vitro enzyme and receptor assays; assay: LeadProfilingScreen; format: binding; details: 10 μM, in duplicate
Summary of the method: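 Test compound was screened at 10 μM in duplicate against a commercial panel of 68 enzyme and receptor assays. The panel covers common adverse CNS, cardiovascular, pulmonary and […] liabilities.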

[15] = system: ALS patients; details: cited from earlier work
[16] = B6SJL, mouse, plasma, ip, 300 mg/kg

CYP2C19, sequence (P33261 whole entry): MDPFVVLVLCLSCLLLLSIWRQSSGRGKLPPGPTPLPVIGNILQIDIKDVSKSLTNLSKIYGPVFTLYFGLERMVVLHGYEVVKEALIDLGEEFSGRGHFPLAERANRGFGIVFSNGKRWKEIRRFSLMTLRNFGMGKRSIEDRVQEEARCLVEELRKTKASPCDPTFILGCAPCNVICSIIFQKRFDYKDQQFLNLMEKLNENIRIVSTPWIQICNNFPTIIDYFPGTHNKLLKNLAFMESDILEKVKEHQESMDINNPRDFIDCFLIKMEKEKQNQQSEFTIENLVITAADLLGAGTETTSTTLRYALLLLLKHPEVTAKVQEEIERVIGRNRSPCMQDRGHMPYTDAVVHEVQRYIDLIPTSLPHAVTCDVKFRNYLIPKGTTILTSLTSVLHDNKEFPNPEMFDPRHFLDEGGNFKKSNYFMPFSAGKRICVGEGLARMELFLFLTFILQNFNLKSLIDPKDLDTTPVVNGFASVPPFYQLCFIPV

With “5-(3,5-Dichlorophenylsulfonyl)-1H-pyrazol-3(2H)-one [Compound 7]” the EC50 [1] was 1410 nM, the “CL’int” value ([2]; 5 μM, 1 h, with NADPH) was 4.5 mL/min/kg and the “CL’int NADPH-free” value ([2]; 5 μM, absence of NADPH) was 1.3 mL/min/kg. For the same molecule, the “CL’int” value [3] was 15.3 mL/min/kg, the “Maximum Solubility” value ([4]; 45 min) was ≥500 µM and the “Maximum Solubility” value ([4]; 16 h) was ≥500 µM. The “Papp (A→B)” value ([5]; Caco-2) was 27.0 10^−6 cm/s, the “Papp (B→A)” value ([5]; Caco-2) was 4.4 10^−6 cm/s and the “Ratio (B→A / A→B)” value [5] was 0.2. For the same molecule, the “activity in primary cortical neuron cell protection assay” value [6] was “active”.

Work on “5-(4-Chloro-2,5-dimethylphenylsulfinyl)-1H-pyrazol-3(2H)-one [Compound 5]” yielded an EC50 [1] of 2880 nM.

“5-(4-Chloro-2,5-dimethylphenylsulfonyl)-1H-pyrazol-3(2H)-one [Compound 8]” gave an EC50 [1] of 1470 nM.

With “5-(4-Chlorophenylsulfinyl)-1H-pyrazol-3(2H)-one [Compound 4]” the “maximum viability in the cytotoxicity protection assay” value [1] was ~ 35% and the EC50 [1] was > 32000 nM.

“5-(4-Chlorophenylsulfonyl)-1H-pyrazol-3(2H)-one [Compound 6]” showed an EC50 [1] of 4700 nM.

For `O=c1cc(CSc2ccc(Cl)cc2)[nH][nH]1` [Compound 1], the microsomal metabolite identified [7] was “sulfoxide”.

In the case of `O=c1cc(CSc2c(Cl)cccc2Cl)[nH][nH]1` [Compound 2], the “activity in primary cortical neuron cell protection assay” value [6] is reported as “active”.

For `O=c1cc(COc2ccc(Cl)cc2)[nH][nH]1` [Compound 9, 5-((4-Chlorophenoxy)methyl)-1H-pyrazol-3(2H)-one], the CLint scaled at 1 h, 5 µM ([2]; CL’int, 1 h, with NADPH) was 15.3 mL/min/kg, the “CL’int” value [3] was 24.5 mL/min/kg and the “CL’int NADPH-free” value [3] was 6.1 mL/min/kg.

In the case of `O=c1cc(COc2cc(Cl)cc(Cl)c2)[nH][nH]1` [Compound 13, 5-((3,5-Dichlorophenoxy)methyl)-1H-pyrazol-3(2H)-one], the CLint scaled at 1 h, 5 µM ([2]; CL’int NADPH-free, absence of NADPH) is reported as 13 mL/min/kg, the “CL’int” value [3] is reported as 64 mL/min/kg and the “CL’int NADPH-free” value [3] is reported as 21 mL/min/kg. For the same molecule, the solubility at 45 min ([4]; PBS with 1% DMSO) was 250 µM (≈ 64.8 µg/mL), the solubility at 16 h ([4]; PBS with 1% DMSO) was 250 µM (≈ 64.8 µg/mL) and the “Ratio (B→A / A→B)” value [5] was 0.2–0.6. For the same molecule, the “activity in primary cortical neuron cell protection assay” value [6] was “active”, the “activity in SHSY-5Y cells” value [8] was “active” and the “activity in HeLa cells” value [9] was “active”. The “activity in HEK293 cells” value [10] was “active”, the concentration at 0 h [11, 16] was 0 ng/mL and the concentration at 3 h [11, 16] was 88800 ng/mL and 88.8 µM. For the same molecule, the concentration at 6 h [11, 16] was 90000 ng/mL and 90 µM, the concentration at 12 h [11, 16] was 64400 ng/mL and 64.4 µM and the concentration at 24 h [11, 16] was 1700 ng/mL and 1.7 µM. The “time of plasma peak” value ([11]; mice, i.p.) was 3 to 6 h, the AUC/Dose ([12]; 1 mg/kg i.v. single bolus) was 184 ng × h/mL/dose and the AUC/Dose ([12]; 1 mg/kg p.o. single bolus) was 50 ng × h/mL/dose. The IC50 [13] was > 50000 nM and the “activity in the 68 assays of LeadProfilingScreen” value [14] was “No significant activity; also recorded: no significant binding”.

In the case of `Nc1nc2ccc(OC(F)(F)F)cc2s1` [riluzole], the “extension of patient lives” value [15] is listed as 2–3 months.
